The values below come from paper PMC4401318 (ACS Chemical Neuroscience, 2015).

Assay [1] concerns the target T1, KOP receptor (Homo sapiens, UniProt P41145). Briefly: biochemical.
The target of assay [2] is T2, MOP receptor (Homo sapiens, UniProt P35372). As to the kind of experiment: biochemical.
Assay [3] concerns the target T3, DOP receptor (Homo sapiens, UniProt P41143). Briefly: Radioligand competition binding, DOP. For orientation: Displacement assays read how much labelled ligand stays bound in the presence of the test substance.
For assay [4], the target named is T3, DOP receptor. As to the kind of experiment: [35S]GTPγS binding stimulation. In kind it is biochemical. The following applies: for [35S]GTPγS DOP % stim: compared to standard agonist DPDPE.
Assay [5] concerns the target T4, NOP receptor (Homo sapiens, UniProt P41146). Briefly: [35S]GTPγS binding stimulation. In kind it is biochemical. The following applies: for intrinsic (agonist) activity in [35S]GTPγS assay at any of the opioid receptors: NOP, KOP, MOP and DOP, up to 10 μM; for [35S]GTPγS NOP % stim: compared to standard agonist N/OFQ.
Assay [6] addresses T1, KOP receptor. Briefly: Radioligand competition binding, KOP.
The target in assay [7] is T1, KOP receptor. The following applies: agonist U69,593; ref 4b; cited from earlier work.
The target of assay [8] is T3, DOP receptor. The note with it: agonist DPDPE; ref 4b; cited from earlier work.
Assay [9] addresses T2, MOP receptor. The note with it: cited from earlier work.
The target in assay [10] is T4, NOP receptor. Briefly: Inhibition of agonist-stimulated [35S]GTPγS binding, NOP. In kind it is biochemical. The following applies: for nature of antagonism at NOP: agonist nociceptin concentration-response curves. On the technique in general: GTPγS resists hydrolysis and so accumulates on activated G proteins.
In assay [11] the target is T3, DOP receptor. As to the kind of experiment: Inhibition of agonist-stimulated [35S]GTPγS binding, DOP. In kind it is biochemical.
For assay [12], the target named is T2, MOP receptor. Type of assay: biochemical.
Assay [13] concerns the target T1, KOP receptor. Briefly: Inhibition of agonist-stimulated [35S]GTPγS binding, KOP. In kind it is biochemical. The following applies: agonist U69,593 concentration-response curves; listed as AT-076. In short, it runs like this:
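CHO cells stably expressing human KOP cDNA, grown in DMEM/10% FBS with 0.4 mg/mL G418. Membranes were washed into 20 mM HEPES, 10 mM MgCl2, 100 mM NaCl, pH 7.4. Membranes (8–15 μg protein) were incubated 60 min at 25 °C with 50 pM [35S]GTPγS and 10 μM GDP. U69,593 concentration–response curves were run at several fixed test-compound concentrations. Binding was read by filtration and scintillation counting. Antagonism type was assigned by Schild regression.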

Assay [14] has as its target T4, NOP receptor. Briefly: Radioligand competition binding, NOP.

One may read the EC50 as the midpoint of the concentration-response curve. Low readings indicate greater potency, high ones weaker potency. As a reminder, the Ki is the equilibrium dissociation constant of an inhibitor or competing ligand from its target. The low end stands for higher affinity, the high end for lower affinity.

Molecules are shown by their SMILES. Entries after “also recorded” stand apart in the source; their conditions may differ. Marks after values point to notes of the source that are not given here.

Regarding `C[C@H]1CN(C[C@H]2Cc3ccccc3CN2)CC[C@@]1(C)c1cccc(O)c1` [Compound 5, 3-((3R,4R)-3,4-Dimethyl-1-(((R)-1,2,3,4-tetrahydroisoquinolin-3-yl)methyl)piperidin-4-yl)phenol], on KOP receptor [1], the EC50 is above 10000 nM and the “[35S]GTPγS KOP % stim” value worked out at 0%. Also, on MOP receptor [2], the EC50 is above 10000 nM and the “[35S]GTPγS MOP % stim” value turned out to be 0%. In addition, the affinity at DOP receptor [3], expressed as Ki, was 38.8 ± 9.9 nM. At DOP receptor [4], the half-maximal effective concentration (EC50) is above 10000 nM and the “[35S]GTPγS DOP % stim” value was 0%. At NOP receptor [5], the concentration for a half-maximal effect (EC50) was above 10000 nM, the “intrinsic (agonist) activity in [35S]GTPγS assay at any of the opioid receptors” value (from here on “intrinsic (agonist) activity”) is “no intrinsic activity” and the “[35S]GTPγS NOP % stim” value is reported as 0%. Also, the affinity at KOP receptor [6], expressed as Ki, was 19.5 ± 6.6 nM.
In the case of `Cc1cccc2c1CC[C@H](CN1CCC(c3c(Cl)cccc3Cl)CC1)C[C@@H]2O` [SB-612111, (−)-cis-1-methyl-7-[[4-(2,6-dichlorophenyl)piperidin-1-yl]methyl]-6,7,8,9-tetrahydro-5H-benzocyclohepten-5-ol, reference compound], at NOP receptor [5], the “[35S]GTPγS NOP % stim” value was 0%.
Turning to `C[C@H]1CN(C2CCCCCCC2)CC[C@@]1(C)c1cccc(O)c1` [Compound 3, 3-((3R,4R)-1-Cyclooctyl-3,4-dimethylpiperidin-4-yl)phenol], at KOP receptor [1], the 50% effective concentration (EC50) is above 10000 nM and the “[35S]GTPγS KOP % stim” value turned out to be 0%. Further, the affinity on DOP receptor [3] corresponds to a Ki of 2910 ± 834 nM. On KOP receptor [6], this compound came in with an inhibition constant Ki of 68.1 ± 2.21 nM.
Consider `CC(C)[C@@H](CN1CC[C@@](C)(c2cccc(O)c2)[C@@H](C)C1)NC(=O)[C@H]1Cc2ccc(O)cc2CN1` [JDTic, (3R)-7-hydroxy-N-((1S)-1-{[(3R,4R)-4-(3-hydroxyphenyl)-3,4-dimethyl-1-piperidinyl]methyl}-2-methylpropyl)-1,2,3,4-tetrahydro-3-isoquinolinecarboxamide, reference compound], for which, at KOP receptor [1], the “[35S]GTPγS KOP % stim” value was determined as 0%. Besides, the “[35S]GTPγS MOP % stim” value at MOP receptor [2] is reported as 0%. On KOP receptor [7], the “Ke KOP (antagonist potency)” value was 0.01 ± 0.00 ^f nM. The “[35S]GTPγS DOP % stim” value on DOP receptor [4] came to 0%. Moreover, the “Ke DOP (antagonist potency)” value on DOP receptor [8] is reported as 79.3 ± 9.3 ^f nM. Also, at MOP receptor [9], the “Ke MOP (antagonist potency)” value is 3.41 ± 0.36 ^f nM. Further, on NOP receptor [5], the EC50 is above 10000 nM, the “intrinsic (agonist) activity” value is “no intrinsic activity” and the “[35S]GTPγS NOP % stim” value was found to be 0%. Further, the “intrinsic activity in [35S]GTPγS functional assay at NOP” value at NOP receptor [5] (compound alone) was “no intrinsic activity”. Besides, on NOP receptor [10], the Kb is 680.2 ± 2.35 nM and the “nature of antagonism at NOP” value was “noncompetitive antagonism”.
As to `CC(C)[C@@H](CN1CCC(c2cccc(O)c2)CC1)NC(=O)[C@H]1Cc2ccccc2CN1` [Compound 7, (R)-N-((S)-1-(4-(3-Hydroxyphenyl)piperidin-1-yl)-3-methylbutan-2-yl)-1,2,3,4-tetrahydroisoquinoline-3-carboxamide], at KOP receptor [1], the EC50 was above 10000 nM and the “[35S]GTPγS KOP % stim” value came out at 0%. The same compound had a Ki at DOP receptor [3] of 1400 ± 111 nM. Moreover, at NOP receptor [5], the concentration giving a half-maximal response (EC50) is above 10000 nM and the “[35S]GTPγS NOP % stim” value turned out to be 7.0 ± 3.2%. Moreover, the affinity on KOP receptor [6], expressed as Ki, was 100 ± 0.9 nM.
Consider `C[C@H]1CN(C[C@H]2Cc3ccc(O)cc3CN2)CC[C@@]1(C)c1cccc(O)c1` [Compound 4, (R)-3-(((3R,4R)-4-(3-Hydroxyphenyl)-3,4-dimethylpiperidin-1-yl)methyl)-1,2,3,4-tetrahydroisoquinolin-7-ol], for which, on MOP receptor [2], the EC50 is above 10000 nM and the “[35S]GTPγS MOP % stim” value is 0%. The same compound yielded an inhibition constant Ki at DOP receptor [3] of 205 nM. At KOP receptor [6], this compound had an inhibitory constant (Ki) of 410 ± 130 nM.
On DOP receptor [11], `CC(C)[C@@H](CN1CCC(c2cccc(O)c2)CC1)NC(=O)[C@H]1Cc2ccc(O)cc2CN1` [Compound 6, (R)-7-Hydroxy-N-((S)-1-(4-(3-hydroxyphenyl)piperidin-1-yl)-3-methylbutan-2-yl)-1,2,3,4-tetrahydroisoquinoline-3-carboxamide] came in with a Kb of 24.9 ± 13 nM. Also, the “nature of antagonism at DOP” value at DOP receptor [11] (agonist DPDPE concentration-response curves, listed as AT-076) is reported as “competitive antagonist; also recorded: competitive antagonism”. The “Ke more potent than that of JDTic” value on MOP receptor [12] (at the MOP and DOP receptors) is given as 3–6 fold. Moreover, the “nature of antagonism at MOP” value at MOP receptor [12] (listed as AT-076) is “competitive antagonist; also recorded: competitive antagonism”. On KOP receptor [1], the concentration giving a half-maximal response (EC50) was above 10000 nM and the “[35S]GTPγS KOP % stim” value is given as 0%. In addition, at MOP receptor [2], the concentration for a half-maximal effect (EC50) is above 10000 nM and the “[35S]GTPγS MOP % stim” value was 0%. The “nature of antagonism at KOP” value on KOP receptor [13] is reported as “noncompetitive antagonist profile; also recorded: insurmountable antagonism”. For the same compound, on DOP receptor [4], the EC50 was above 10000 nM and the “[35S]GTPγS DOP % stim” value is 0%. For the same compound, the “increase in NOP binding affinity compared with JDTic” value on NOP receptor [14] (ratio of Ki) was found to be 10 fold. At NOP receptor [5], the “intrinsic (agonist) activity” value is reported as “no intrinsic (agonist) activity” and the “[35S]GTPγS NOP % stim” value was found to be 0%. Further, the “nature of antagonism at NOP” value on NOP receptor [10] (listed as AT-076) is listed as “noncompetitive antagonist profile; also recorded: insurmountable antagonism”.
Consider `CC(C)[C@@H](CN1CCC(c2ccccc2)CC1)NC(=O)[C@H]1Cc2ccc(O)cc2CN1` [Compound 8, (R)-7-Hydroxy-N-((S)-3-methyl-1-(4-phenylpiperidin-1-yl)butan-2-yl)-1,2,3,4-tetrahydroisoquinoline-3-carboxamide], for which the EC50 at KOP receptor [1] is 408 ± 41 nM; at NOP receptor [5], 53.3 ± 12.1 nM. The “[35S]GTPγS KOP % stim” value on KOP receptor [1] was found to be 72.3 ± 4%. Besides, on MOP receptor [2], the “[35S]GTPγS MOP % stim” value worked out at 0%. The results for the inhibition constant Ki on DOP receptor [3], at NOP receptor [14] and on KOP receptor [6] were above 10000 nM, 10.9 ± 2.14 nM and 2.15 ± 0.82 nM, respectively. The “[35S]GTPγS NOP % stim” value on NOP receptor [5] was determined as 18.3 ± 1.3%.
